ChEMBL document CHEMBL1158621, “Tricyclic sulfones as orally active gamma-secretase inhibitors: synthesis and structure-activity relationship studies” (Bioorg Med Chem Lett, 2010)
Active and inactive are the calls of the source. The rule behind the calls is not given here.

Legend:
[1] = Inhibition of gamma-secretase-mediated cleavage of human APP Swedish and London mutation expressed in HEK293 cell membrane; format: cell-based
[2] = Inhibition of gamma-secretase-mediated cleavage of human APP Swedish and London mutation expressed in HEK293 cells assessed as reduction in amyloid beta42 production after 4 hrs by ECL technology; format: cell-based
[3] = Inhibition of gamma-secretase-mediated cleavage of human APP Swedish and London mutation expressed in HEK293 cells assessed as reduction in amyloid beta40 production after 4 hrs by ECL technology; format: cell-based
Summary of the method: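 HEK293 cells expressing human APP with Swedish and London mutations were given fresh medium and incubated with inhibitor for 4 h. Ab40 was measured in 10 microliters of conditioned medium by ECL. Values are means of n = 2.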

[4] = Permeability across human Caco-2 cells; format: ADME, cell-based; details: read-out: permeability
[5] = Binding affinity to p-glycoprotein
[6] = target: Cytochrome P450 3A4 (Homo sapiens, UniProt P08684); experiment: Inhibition of CYP3A4 preincubated for 30 mins; format: ADME
Summary of the method: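 CYP3A4 inhibition was determined after the compound was pre-incubated for 30 min.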

[7] = AUC in rat at 10 mg/kg, po after 6 hrs; format: ADME, organism-based; parameters: time < 6 hr, dose 10 mg/kg, route oral; details: plasma
Summary of the method: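 Rats were dosed orally at 10 mpk in 20% HPBCD. AUC was measured over 6 h by the cassette-accelerated rapid rat screen (CARRS).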

[8] = Drug level in rat brain at 10 mg/kg, po after 6 hrs; format: ADME, organism-based; parameters: dose 10 mg/kg, route oral; details: read-out: Drug uptake
[9] = Ratio of drug level in brain to plasma in rat at 10 mg/kg, po; format: ADME, organism-based; parameters: dose 10 mg/kg, route oral
[10] = target: Voltage-gated inwardly rectifying potassium channel KCNH2 (Homo sapiens, UniProt Q12809); experiment: Inhibition of human ERG at 30 uM
[11] = organism: Homo sapiens; experiment: Protein binding in human plasma; details: read-out: PPB (converted)
[12] = system: Mus musculus; experiment: Reduction of amyloid beta40 level in non-transgenic mouse plasma at 10 mg/kg, po after 3 hrs; format: functional
[13] = system: Mus musculus; experiment: Reduction of amyloid beta40 level in non-transgenic mouse brain at 10 mg/kg, po after 3 hrs; format: functional

Sequence of Voltage-gated inwardly rectifying potassium channel KCNH2 (Q12809 whole entry): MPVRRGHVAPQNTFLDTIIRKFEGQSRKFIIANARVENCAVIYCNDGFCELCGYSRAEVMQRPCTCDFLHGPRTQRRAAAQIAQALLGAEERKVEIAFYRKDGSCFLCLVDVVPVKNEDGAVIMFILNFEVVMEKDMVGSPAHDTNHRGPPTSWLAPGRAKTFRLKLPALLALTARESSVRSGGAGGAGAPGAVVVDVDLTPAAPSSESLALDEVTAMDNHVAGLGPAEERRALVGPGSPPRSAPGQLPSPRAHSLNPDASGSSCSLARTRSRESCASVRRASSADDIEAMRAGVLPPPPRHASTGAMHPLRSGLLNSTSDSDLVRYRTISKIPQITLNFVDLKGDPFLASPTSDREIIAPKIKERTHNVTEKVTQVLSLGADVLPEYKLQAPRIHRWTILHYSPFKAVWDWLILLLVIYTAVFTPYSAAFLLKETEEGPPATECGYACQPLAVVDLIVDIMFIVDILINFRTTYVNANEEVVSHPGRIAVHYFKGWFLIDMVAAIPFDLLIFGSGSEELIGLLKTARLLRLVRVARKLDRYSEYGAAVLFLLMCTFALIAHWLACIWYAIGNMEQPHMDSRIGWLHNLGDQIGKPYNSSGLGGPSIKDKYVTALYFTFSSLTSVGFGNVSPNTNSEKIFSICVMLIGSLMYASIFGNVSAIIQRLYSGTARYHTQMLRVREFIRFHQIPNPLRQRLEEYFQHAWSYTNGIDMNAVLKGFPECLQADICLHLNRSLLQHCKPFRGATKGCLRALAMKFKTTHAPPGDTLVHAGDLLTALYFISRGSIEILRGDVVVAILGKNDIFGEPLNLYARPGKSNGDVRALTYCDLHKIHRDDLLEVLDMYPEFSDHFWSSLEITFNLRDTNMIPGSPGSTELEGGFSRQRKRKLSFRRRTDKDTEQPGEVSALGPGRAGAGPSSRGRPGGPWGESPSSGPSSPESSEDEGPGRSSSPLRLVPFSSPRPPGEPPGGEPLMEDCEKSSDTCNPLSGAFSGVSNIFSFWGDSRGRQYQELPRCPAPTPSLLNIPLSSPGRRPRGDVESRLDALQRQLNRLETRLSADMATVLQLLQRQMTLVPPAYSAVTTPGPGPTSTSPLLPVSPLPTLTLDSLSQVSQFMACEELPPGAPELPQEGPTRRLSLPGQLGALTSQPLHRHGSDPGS
Sequence of Cytochrome P450 3A4 (P08684 whole entry): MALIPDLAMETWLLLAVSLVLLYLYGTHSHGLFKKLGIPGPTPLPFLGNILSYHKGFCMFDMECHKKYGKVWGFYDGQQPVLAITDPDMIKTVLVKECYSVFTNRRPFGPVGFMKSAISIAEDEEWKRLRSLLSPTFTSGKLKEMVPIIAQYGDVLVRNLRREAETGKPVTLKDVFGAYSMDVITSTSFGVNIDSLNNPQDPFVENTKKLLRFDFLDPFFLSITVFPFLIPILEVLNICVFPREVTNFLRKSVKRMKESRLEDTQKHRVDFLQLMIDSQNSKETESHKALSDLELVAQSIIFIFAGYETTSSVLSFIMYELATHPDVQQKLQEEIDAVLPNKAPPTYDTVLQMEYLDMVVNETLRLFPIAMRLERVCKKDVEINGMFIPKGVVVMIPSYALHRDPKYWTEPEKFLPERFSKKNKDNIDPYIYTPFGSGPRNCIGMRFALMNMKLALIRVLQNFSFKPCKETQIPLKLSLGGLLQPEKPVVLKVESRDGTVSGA

Row | SMILES | IC50 [1] [nM] | IC50 [2] [nM] | IC50 [3] [nM] | further results
1 | CCN(C[C@@H]1CCC[C@@]2(S(=O)(=O)c3ccc(C(F)(F)F)cc3)c3c(F)ccc(F)c3OC[C@@H]12)S(=O)(=O)C(F)(F)F | 97 | 21 | 42 | 
2 | CCCCS(=O)(=O)NC[C@@H]1CCC[C@@]2(S(=O)(=O)c3ccc(Cl)cc3)c3c(F)ccc(F)c3OC[C@@H]12 | 13 | 13 | 29 | 
3 | CS(=O)(=O)N(C[C@@H]1CCC[C@@]2(S(=O)(=O)c3ccc(Cl)cc3)c3c(F)ccc(F)c3OC[C@@H]12)C1CC1 | 3.3 | 4 | 6 | 
4 | CCS(=O)(=O)NC[C@@H]1CCC[C@@]2(S(=O)(=O)c3ccc(C(F)(F)F)cc3)c3c(F)ccc(F)c3OC[C@@H]12 | 20 | 1.6 | 5.5 | 
5 | O=S1(=O)NCCN1C[C@@H]1CCC[C@@]2(S(=O)(=O)c3ccc(C(F)(F)F)cc3)c3c(F)ccc(F)c3OC[C@@H]12 | 37.7 |  |  | 
6 | O=S(=O)(NC[C@@H]1CCC[C@@]2(S(=O)(=O)c3ccc(Cl)cc3)c3c(F)ccc(F)c3OC[C@@H]12)N1CCOCC1 | 3.4 | 3 | 6 | 
7 | CCS(=O)(=O)NC[C@@H]1CCC[C@@]2(S(=O)(=O)c3ccc(Cl)cc3)c3c(F)ccc(F)c3OC[C@@H]12 | 1.6 | 2 | 4 | 
8 | O=S(=O)(CC(F)(F)F)NC[C@@H]1CCC[C@@]2(S(=O)(=O)c3ccc(Cl)cc3)c3c(F)ccc(F)c3OC[C@@H]12 | 7.8 | 4 | 16 | 
9 | O=S(=O)(N(C[C@@H]1CCC[C@@]2(S(=O)(=O)c3ccc(Cl)cc3)c3c(F)ccc(F)c3OC[C@@H]12)C1CC1)C(F)(F)F | 15 | 9 | 21 | 
10 | CC(C)S(=O)(=O)NC[C@@H]1CCC[C@@]2(S(=O)(=O)c3ccc(Cl)cc3)c3c(F)ccc(F)c3OC[C@@H]12 | 5.2 | 5 | 12 | 
11 | O=S(=O)(NC[C@@H]1CCC[C@@]2(S(=O)(=O)c3ccc(Cl)cc3)c3c(F)ccc(F)c3OC[C@@H]12)C1CCCCC1 | 55 | 20 | 60 | 
12 | O=S1(=O)CCCN1C[C@@H]1CCC[C@@]2(S(=O)(=O)c3ccc(C(F)(F)F)cc3)c3c(F)ccc(F)c3OC[C@@H]12 | 90 | 25 | 72 | 
13 | O=S(=O)(N(C[C@@H]1CCC[C@@]2(S(=O)(=O)c3ccc(C(F)(F)F)cc3)c3c(F)ccc(F)c3OC[C@@H]12)C1CC1)C(F)(F)F | 35.3 | 14.2 | 15.3 | 
14 | O=S(=O)(NC[C@@H]1CCC[C@@]2(S(=O)(=O)c3ccc(Cl)cc3)c3c(F)ccc(F)c3OC[C@@H]12)C1CC1 | 3.1 | 4 | 4 | 
15 | CN1CCN(C[C@@H]2CCC[C@@]3(S(=O)(=O)c4ccc(C(F)(F)F)cc4)c4c(F)ccc(F)c4OC[C@@H]23)S1(=O)=O | 68 | 13 | 23 | 
16 | O=S(=O)(NC[C@@H]1CCC[C@@]2(S(=O)(=O)c3ccc(Cl)cc3)c3c(F)ccc(F)c3OC[C@@H]12)c1c(F)cccc1F | 13 | 17 | 32 | 
17 | CCN(C[C@@H]1CCC[C@@]2(S(=O)(=O)c3ccc(Cl)cc3)c3c(F)ccc(F)c3OC[C@@H]12)S(=O)(=O)C1CC1 | 20.5 | 9 | 25 | 
18 | CCOC(=O)CCS(=O)(=O)NC[C@@H]1CCC[C@@]2(S(=O)(=O)c3ccc(Cl)cc3)c3c(F)ccc(F)c3OC[C@@H]12 | 2 | 3 | 4 | 
19 | O=S(=O)(CC(F)(F)F)NC[C@@H]1CCC[C@@]2(S(=O)(=O)c3ccc(C(F)(F)F)cc3)c3c(F)ccc(F)c3OC[C@@H]12 | 25 | 8 | 22.7 | 
20 | O=S(=O)(NC[C@@H]1CCC[C@@]2(S(=O)(=O)c3ccc(Cl)cc3)c3c(F)ccc(F)c3OC[C@@H]12)N1CCCC1 | 3.3 | 3 | 5 | 
21 | CS(=O)(=O)NC[C@@H]1CCC[C@@]2(S(=O)(=O)c3ccc(Cl)cc3)c3c(F)ccc(F)c3OC[C@@H]12 | 2.5 | 2 | 2 | 

Row | SMILES | IC50 [1] [nM] | IC50 [2] [nM] | IC50 [3] [nM] | further results
22 | CCN(C[C@@H]1CCC[C@@]2(S(=O)(=O)c3ccc(C(F)(F)F)cc3)c3c(F)ccc(F)c3OC[C@@H]12)S(C)(=O)=O | 34 | 7.4 | 18.5 | 
23 | CS(=O)(=O)NC[C@@H]1CCC[C@@]2(S(=O)(=O)c3ccc(C(F)(F)F)cc3)c3c(F)ccc(F)c3OC[C@@H]12 | 13 | 3.6 | 12 | Papp [4]: 42.1 ×10⁻⁶ cm/s; Activity [5]: inactive; IC50 [6]: > 30000 nM; AUC at 6 h [7]: 2010 ng·h/mL; concentration at 6 h [8]: 80 ng/g; Kp [9]: 0.73; inhibition (INH) [10]: Not Active; fraction unbound [11]: 0.019
24 | NS(=O)(=O)NC[C@@H]1CCC[C@@]2(S(=O)(=O)c3ccc(Cl)cc3)c3c(F)ccc(F)c3OC[C@@H]12 | 2 | 1 | 1 | 
25 | CCN(C[C@@H]1CCC[C@@]2(S(=O)(=O)c3ccc(C(F)(F)F)cc3)c3c(F)ccc(F)c3OC[C@@H]12)S(=O)(=O)C1CC1 | 83 | 21 | 46.7 | 
26 | CCN(CC)S(=O)(=O)NC[C@@H]1CCC[C@@]2(S(=O)(=O)c3ccc(Cl)cc3)c3c(F)ccc(F)c3OC[C@@H]12 | 9 | 3 | 6 | 
27 | O=S(=O)(NC[C@@H]1CCC[C@@]2(S(=O)(=O)c3ccc(Cl)cc3)c3c(F)ccc(F)c3OC[C@@H]12)N1CCCCC1 | 6 | 11 | 19 | 
28 | CS(=O)(=O)N(C[C@@H]1CCC[C@@]2(S(=O)(=O)c3ccc(C(F)(F)F)cc3)c3c(F)ccc(F)c3OC[C@@H]12)C1CC1 | 5.8 | 6 | 9 | 
29 | O=S(=O)(NC[C@@H]1CCC[C@@]2(S(=O)(=O)c3ccc(Cl)cc3)c3c(F)ccc(F)c3OC[C@@H]12)c1cccs1 | 16.7 | 18 | 45 | 
30 | O=S(=O)(NC[C@@H]1CCC[C@@]2(S(=O)(=O)c3ccc(C(F)(F)F)cc3)c3c(F)ccc(F)c3OC[C@@H]12)C1CC1 | 19.7 | 6.3 | 17.5 | 
31 | CN(C)S(=O)(=O)NC[C@@H]1CCC[C@@]2(S(=O)(=O)c3ccc(C(F)(F)F)cc3)c3c(F)ccc(F)c3OC[C@@H]12 | 6.8 | 5.4 | 12.7 | 
32 | O=S(=O)(NC[C@@H]1CCC[C@@]2(S(=O)(=O)c3ccc(Cl)cc3)c3c(F)ccc(F)c3OC[C@@H]12)c1ccccc1 | 61 | 46 | 128 | 
33 | O=S(=O)(NC[C@@H]1CCC[C@@]2(S(=O)(=O)c3ccc(C(F)(F)F)cc3)c3c(F)ccc(F)c3OC[C@@H]12)C(F)(F)F | 41.7 | 18.7 | 40.6 | Papp [4]: 23 ×10⁻⁶ cm/s; Activity [5]: inactive; IC50 [6]: > 30000 nM; AUC at 6 h [7]: 702 ng·h/mL; concentration at 6 h [8]: 91 ng/g; Kp [9]: 1.01; inhibition in vivo at 10 mg/kg [12]: 101%; inhibition in vivo at 10 mg/kg [13]: 71%; inhibition (INH) [10]: Not Active; fraction unbound [11]: 0.001
34 | CN(C)S(=O)(=O)NC[C@@H]1CCC[C@@]2(S(=O)(=O)c3ccc(Cl)cc3)c3c(F)ccc(F)c3OC[C@@H]12 | 2.7 | 1 | 2 | 
35 | CCS(=O)(=O)N(C[C@@H]1CCC[C@@]2(S(=O)(=O)c3ccc(C(F)(F)F)cc3)c3c(F)ccc(F)c3OC[C@@H]12)C1CC1 | 28 | 14.2 | 29.5 | 
36 | CCN(C[C@@H]1CCC[C@@]2(S(=O)(=O)c3ccc(Cl)cc3)c3c(F)ccc(F)c3OC[C@@H]12)S(=O)(=O)CC | 16 | 7 | 15 | 
37 | O=S(=O)(NC[C@@H]1CCC[C@@]2(S(=O)(=O)c3ccc(Cl)cc3)c3c(F)ccc(F)c3OC[C@@H]12)C(F)(F)F | 12 | 9 | 18 | inhibition in vivo at 10 mg/kg [12]: 86%; inhibition in vivo at 10 mg/kg [13]: 48%
38 | CCCS(=O)(=O)NC[C@@H]1CCC[C@@]2(S(=O)(=O)c3ccc(Cl)cc3)c3c(F)ccc(F)c3OC[C@@H]12 | 5.5 | 6 | 12 | 
39 | O=S1(=O)CCCCN1C[C@@H]1CCC[C@@]2(S(=O)(=O)c3ccc(C(F)(F)F)cc3)c3c(F)ccc(F)c3OC[C@@H]12 | 122 |  |  | 
40 | NS(=O)(=O)NC[C@@H]1CCC[C@@]2(S(=O)(=O)c3ccc(C(F)(F)F)cc3)c3c(F)ccc(F)c3OC[C@@H]12 | 18.7 | 4 | 6 | 
41 | CCN(C[C@@H]1CCC[C@@]2(S(=O)(=O)c3ccc(Cl)cc3)c3c(F)ccc(F)c3OC[C@@H]12)S(C)(=O)=O | 5.5 | 5 | 12 | 
